# Experimental data taken from ChEMBL document CHEMBL1145212, “Fluorinated diaryl sulfides as serotonin transporter ligands: synthesis, structure-activity relationship study, and in vivo evaluation of fluorine-18-labeled compounds as PET imaging agents” (J Med Chem, 2005).
# pKi: −log10 of the molar value.
# Tests used:
# Rattus norvegicus [1] = species: Rattus norvegicus; experiment: Regional uptake of [18F]-AFA in hypothalamus of rat pretreated with compound 7f; n=3; format: functional, organism-based; settings: tested as the 18F-labelled form
# Rattus norvegicus [2] = species: Rattus norvegicus; experiment: Regional uptake of [18F]-AFA in blood of rat pretreated with compound citalopram; n=3; format: functional, organism-based; settings: tested as the 18F-labelled form
# In short: (§1)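 Male Sprague-Dawley rats, three per group, received blocker (2 mg/kg iv in saline) or saline only (controls) 10–15 min before about 20 µCi of tail-vein F-18 radioligand. Killed 60 min after tracer. Blood and brain regions weighed and gamma-counted. %ID/g was decay- and tail-corrected; mean ± SD.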
# Rattus norvegicus [3] = species: Rattus norvegicus; experiment: Regional uptake of [18F]AFA in blood of rat pretreated with compound nisoxetine; n=3; format: functional, organism-based; settings: tested as the 18F-labelled form; in short: as §1
# Rattus norvegicus [4] = species: Rattus norvegicus; experiment: Regional uptake of [18F]AFA in frontal cortex of rat pretreated with compound 7f; n=3; format: functional, organism-based; settings: tested as the 18F-labelled form
# Rattus norvegicus [5] = species: Rattus norvegicus; experiment: Regional uptake of [18F]-AFA in striatum of rat pretreated with compound GBR-12935; n=3; format: functional, organism-based; settings: tested as the 18F-labelled form; in short: as §1
# Rattus norvegicus [6] = species: Rattus norvegicus; experiment: Regional uptake of [18F]AFA in thalamus of rat pretreated with compound GBR-12935; n=3; format: functional, organism-based; settings: tested as the 18F-labelled form; in short: as §1
# Rattus norvegicus [7] = species: Rattus norvegicus; experiment: Regional uptake of [18F]AFA in striatum of rat pretreated with compound citalopram; n=3; format: functional, organism-based; settings: tested as the 18F-labelled form; in short: as §1
# Rattus norvegicus [8] = species: Rattus norvegicus; experiment: Regional uptake of [18F]AFA in striatum of rat pretreated with compound nisoxetine; n=3; format: functional, organism-based; settings: tested as the 18F-labelled form; in short: as §1
# Rattus norvegicus [9] = species: Rattus norvegicus; experiment: Regional uptake of [18F]AFA in thalamus of rat pretreated with compound citalopram; n=3; format: functional, organism-based; settings: tested as the 18F-labelled form; in short: as §1
# Rattus norvegicus [10] = species: Rattus norvegicus; experiment: Regional uptake of [18F]AFA in thalamus of rat pretreated with compound nisoxetine; n=3; format: functional, organism-based; settings: tested as the 18F-labelled form; in short: as §1
# Rattus norvegicus [11] = species: Rattus norvegicus; experiment: Regional uptake of [18F]AFA in hippocampus of rat pretreated with compound GBR-12935; n=3; format: functional, organism-based; settings: tested as the 18F-labelled form; in short: as §1
# Rattus norvegicus [12] = species: Rattus norvegicus; experiment: Regional uptake of [18F]AFA in cerebellum of rat pretreated with compound citalopram; n=3; format: functional, organism-based; settings: tested as the 18F-labelled form; in short: as §1
# Rattus norvegicus [13] = species: Rattus norvegicus; experiment: Regional uptake of [18F]AFA in cerebellum of rat pretreated with compound nisoxetine; n=3; format: functional, organism-based; settings: tested as the 18F-labelled form; in short: as §1
# Rattus norvegicus [14] = species: Rattus norvegicus; experiment: Regional uptake of [18F]AFA in hypothalamus of rat pretreated with compound GBR-12935; n=3; format: functional, organism-based; settings: tested as the 18F-labelled form; in short: as §1
# Rattus norvegicus [15] = species: Rattus norvegicus; experiment: Regional uptake of [18F]AFA in hippocampus of rat pretreated with compound citalopram; n=3; format: functional, organism-based; settings: tested as the 18F-labelled form; in short: as §1
# Rattus norvegicus [16] = species: Rattus norvegicus; experiment: Regional uptake of [18F]AFA in hippocampus of rat pretreated with compound nisoxetine; n=3; format: functional, organism-based; settings: tested as the 18F-labelled form; in short: as §1
# Rattus norvegicus [17] = species: Rattus norvegicus; experiment: Regional uptake of [18F]AFA in frontal cortex of rat pretreated with compound GBR-12935; n=3; format: functional, organism-based; settings: tested as the 18F-labelled form; in short: as §1
# Rattus norvegicus [18] = species: Rattus norvegicus; experiment: Regional uptake of [18F]-AFA in hypothalamus of rat pretreated with compound nisoxetine; n=3; format: functional, organism-based; settings: tested as the 18F-labelled form; in short: as §1
# Rattus norvegicus [19] = species: Rattus norvegicus; experiment: Regional uptake of [18F]AFA in frontal cortex of rat pretreated with compound citalopram; n=3; format: functional, organism-based; settings: tested as the 18F-labelled form; in short: as §1
# Rattus norvegicus [20] = species: Rattus norvegicus; experiment: Regional uptake of [18F]AFA in frontal cortex of rat pretreated with compound nisoxetine; n=3; format: functional, organism-based; settings: tested as the 18F-labelled form; in short: as §1
# [21] = target: Sodium-dependent serotonin transporter (Homo sapiens, UniProt P31645); experiment: In vitro displacement of [3H]paroxetine from human serotonin transporter expressed in HEK293 cells; format: cell-based
# Sodium-dependent serotonin transporter, sequence (P31645 whole entry): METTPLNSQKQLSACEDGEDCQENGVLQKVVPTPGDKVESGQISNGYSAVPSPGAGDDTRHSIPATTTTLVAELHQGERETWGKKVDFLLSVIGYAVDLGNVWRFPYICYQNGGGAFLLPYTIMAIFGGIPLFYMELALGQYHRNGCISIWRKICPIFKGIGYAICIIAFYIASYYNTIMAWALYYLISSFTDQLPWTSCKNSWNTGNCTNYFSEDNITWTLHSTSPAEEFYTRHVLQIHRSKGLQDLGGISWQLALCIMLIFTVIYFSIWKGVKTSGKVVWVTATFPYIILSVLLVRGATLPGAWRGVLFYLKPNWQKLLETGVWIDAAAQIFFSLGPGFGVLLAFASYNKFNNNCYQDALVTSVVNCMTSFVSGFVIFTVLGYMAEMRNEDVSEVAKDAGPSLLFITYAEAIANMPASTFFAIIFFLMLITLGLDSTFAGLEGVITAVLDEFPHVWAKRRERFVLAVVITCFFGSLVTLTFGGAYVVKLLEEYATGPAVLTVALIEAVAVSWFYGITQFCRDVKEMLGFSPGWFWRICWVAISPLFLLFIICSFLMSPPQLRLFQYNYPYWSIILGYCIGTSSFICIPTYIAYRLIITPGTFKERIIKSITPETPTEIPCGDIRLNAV
# Rattus norvegicus [22] = species: Rattus norvegicus; experiment: Regional uptake of [18F]AFA in cerebellum of rat pretreated with compound GBR-12935; n=3; format: functional, organism-based; settings: tested as the 18F-labelled form; in short: as §1
# Rattus norvegicus [23] = species: Rattus norvegicus; experiment: Regional uptake of [18F]AFA in hypothalamus of rat pretreated with compound citalopram; n=3; format: functional, organism-based; settings: tested as the 18F-labelled form; in short: as §1
# Rattus norvegicus [24] = species: Rattus norvegicus; experiment: Regional uptake of [18F]AFP in thalamus of rat pretreated with compound 7f; n=3; settings: tested as the 18F-labelled form
# Rattus norvegicus [25] = species: Rattus norvegicus; experiment: Regional uptake of [18F]-AFP in striatum of rat pretreated with compound 7f; n=3; settings: tested as the 18F-labelled form
smiles,measurement,setting,value
CN(C)Cc1ccccc1Sc1ccc(CCCF)cc1N,Uptake,Rattus norvegicus [1],0.1 %ID/g
same,Uptake,Rattus norvegicus [2],0.09 %ID/g
same,Uptake,Rattus norvegicus [3],0.08 %ID/g
same,Uptake,Rattus norvegicus [4],0.08 %ID/g
same,Uptake,Rattus norvegicus [5],0.17 %ID/g
same,Uptake,Rattus norvegicus [6],0.18 %ID/g
same,Uptake,Rattus norvegicus [7],0.12 %ID/g
same,Uptake,Rattus norvegicus [8],0.13 %ID/g
same,Uptake,Rattus norvegicus [9],0.15 %ID/g
same,Uptake,Rattus norvegicus [10],0.15 %ID/g
same,Uptake,Rattus norvegicus [11],0.16 %ID/g
same,Uptake,Rattus norvegicus [12],0.08 %ID/g
same,Uptake,Rattus norvegicus [13],0.08 %ID/g
same,Uptake,Rattus norvegicus [14],0.17 %ID/g
same,Uptake,Rattus norvegicus [15],0.11 %ID/g
same,Uptake,Rattus norvegicus [16],0.16 %ID/g
same,Uptake,Rattus norvegicus [17],0.15 %ID/g
same,Uptake,Rattus norvegicus [18],0.15 %ID/g
same,Uptake,Rattus norvegicus [19],0.16 %ID/g
same,Uptake,Rattus norvegicus [20],0.13 %ID/g
same,pKi,[21],8.45
same,Uptake,Rattus norvegicus [22],0.09 %ID/g
same,Uptake,Rattus norvegicus [23],0.13 %ID/g
same,Uptake,Rattus norvegicus [24],0.1 %ID/g
same,Uptake,Rattus norvegicus [25],0.08 %ID/g
